pIC50: −log10 of the molar value.
Experiments:
Plasmodium falciparum = test: Antiplasmodial activity against chloroquine-sensitive ring-stage Plasmodium falciparum 3D7 assessed as [3H]hypoxanthine incorporation after 48 hrs by liquid scintillation counter; format: functional, organism-based
Outline: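 Ring-stage 3D7-infected erythrocytes at 0.5% parasitemia, 2.5% hematocrit, in triplicate wells with serial compound dilutions. After 48 h under standard culture conditions, 0.5 µCi [3H]-hypoxanthine was added per well and culture continued a further 24 h. Harvested cells counted by scintillation. Inhibition was taken against matched 0.5% DMSO controls. IC50 was obtained by linear interpolation, as the mean of two independent triplicate experiments.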

[1] = Cytotoxicity against human NFF assessed as growth inhibition at 100 uM after 3 days by sulforhodamine B assay; format: cell-based; settings: NFF cells, read-out: GI
[2] = Cytotoxicity against human NFF assessed as growth inhibition at 50 uM after 3 days by sulforhodamine B assay; format: cell-based; settings: NFF cells, read-out: GI
NFF = test: Cytotoxicity against human NFF assessed as growth inhibition after 3 days by sulforhodamine B assay; format: cell-based; settings: 72 h
Outline: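 NFF cells were kept in log phase in RPMI 1640 with 10% FCS and 1% streptomycin at 37 °C, 5% CO2. They were seeded at 3000/well and grown 24 h before treatment. Compounds went in as DMSO solutions diluted in medium, with DMSO ≤1% and DMSO-matched controls. After 3 days cells were PBS-washed and fixed in methylated spirits. Total protein was measured by sulforhodamine B, in triplicate across three independent experiments.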

COc1cccc2c1C[C@@H]1[C@H](/C=C/c3ccc(Br)cc3)c3c(OC)cccc3O[C@]1(c1ccc(Br)cc1)O2
pIC50 (Plasmodium falciparum): 4.40
inhibition at 72 h, 100 µM [1]: 38%

COc1cccc2c1C[C@@H]1[C@H](/C=C/c3ccc(Cl)cc3)c3c(OC)cccc3O[C@]1(c1ccc(Cl)cc1)O2
pIC50 (Plasmodium falciparum): 5.08
inhibition at 72 h, 100 µM [1]: 83.6%

COc1ccc(/C=C/[C@@H]2c3c(OC)cccc3O[C@]3(c4ccc(OC)cc4)Oc4cccc(OC)c4C[C@H]23)cc1
pIC50 (Plasmodium falciparum): 5.09
inhibition at 72 h, 100 µM [1]: 54.6%

COc1cccc2c1C[C@@H]1[C@H](/C=C/c3ccc(C)cc3)c3c(OC)cccc3O[C@]1(c1ccc(C)cc1)O2
pIC50 (Plasmodium falciparum): 5.17
inhibition at 72 h, 100 µM [1]: 60.1%

COc1ccc2c(c1)C[C@@H]1[C@H](/C=C/c3ccccc3)c3cc(OC)ccc3O[C@]1(c1ccccc1)O2
pIC50 (Plasmodium falciparum): 4.99
inhibition at 72 h, 100 µM [1]: 51.4%

COc1ccc2c(c1)C[C@@H]1[C@H](/C=C/c3ccc(Br)cc3)c3cc(OC)ccc3O[C@]1(c1ccc(Br)cc1)O2
pIC50 (Plasmodium falciparum): 4.76
inhibition at 72 h, 100 µM [1]: 51%

COc1ccc2c(c1)C[C@@H]1[C@H](/C=C/c3ccc(Cl)cc3)c3cc(OC)ccc3O[C@]1(c1ccc(Cl)cc1)O2
pIC50 (Plasmodium falciparum): 4.45
inhibition at 72 h, 100 µM [1]: 40.4%

COc1ccc2c(c1)C[C@@H]1[C@H](/C=C/c3ccc(C)cc3)c3cc(OC)ccc3O[C@]1(c1ccc(C)cc1)O2
pIC50 (Plasmodium falciparum): 5.05
inhibition at 72 h, 100 µM [1]: 40%

COc1cccc2c1C[C@@H]1[C@H](/C=C/c3ccccc3)c3c(OC)cccc3O[C@]1(c1ccccc1)O2
pIC50 (Plasmodium falciparum): 4.76
inhibition at 72 h, 100 µM [1]: 48.6%

COc1cc(OC)c2c(c1OC)O[C@@H](c1ccccc1)[C@H]1[C@@H]2Oc2c(OC)c(OC)cc(OC)c2[C@@H]1/C=C/c1ccccc1 (relative stereo)
inhibition at 72 h, 50 µM [2]: 46.9%
pIC50 (Plasmodium falciparum): 5.41

CCN(CC)CCCC(C)Nc1ccnc2cc(Cl)ccc12 (stereo unspecified) [CHLOROQUINE]
pIC50 (NFF): 4.47

— ChEMBL document CHEMBL1944576, “Synthesis and antiplasmodial evaluation of novel chromeno[2,3-b]chromene derivatives” (Bioorg Med Chem, 2012)
